{
  "source": "ChEMBL document CHEMBL1145847",
  "about": "“(S)-N-[1-(3-morpholin-4-ylphenyl)ethyl]- 3-phenylacrylamide: an orally bioavailable KCNQ2 opener with significant activity in a cortical spreading depression model of migraine” (J Med Chem, 2003)",
  "key": {"[1]": {"assay": "Percentage oral bioavailability determined in dog", "type": "ADME, organism-based, Canis lupus familiaris", "conditions": "in vivo, read-out: Bioavailabiility", "procedure,_shortened": "(§1)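 Beagle dogs (n = 3), oral solution at 3 mg/kg in 50% PEG-400/50% H2O, with iv reference at 1 mg/kg; tmax and oral bioavailability derived.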"}, "[2]": {"assay": "Percentage oral bioavailability determined in rat", "type": "ADME, organism-based", "conditions": "in vivo, read-out: Bioavailabiility"}, "[3]": {"assay": "Volume of distribution was determined in dog at 1 mg/kg, iv", "type": "ADME, organism-based, Canis lupus familiaris", "set-up": "dose 1 mg/kg, route intravenous", "conditions": "in vivo, read-out: Vdss", "procedure,_shortened": "(§2)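 Beagle dogs (n = 3), 1 mg/kg iv as a solution in 50% PEG-400/50% H2O; plasma pharmacokinetics giving clearance, half-life and steady-state volume of distribution.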"}, "[4]": {"assay": "Clearance rate determined at 1 mg/kg, iv, in dog", "type": "ADME, organism-based, Canis lupus familiaris", "set-up": "dose 1 mg/kg", "conditions": "in vivo", "procedure,_shortened": "as §2"}, "[5]": {"assay": "Clearance rate determined at 5 mg/kg, iv, in rat", "type": "ADME, organism-based", "set-up": "dose 5 mg/kg", "conditions": "in vivo", "procedure,_shortened": "(§3)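 Sprague–Dawley rats (n = 3), 5 mg/kg iv as a solution in 90% PEG-400/10% Tween 80; plasma pharmacokinetics giving clearance, half-life and steady-state volume of distribution.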"}, "[6]": {"assay": "tmax determined dog at 3 mg/kg, po", "type": "ADME, organism-based, Canis lupus familiaris", "set-up": "dose 3 mg/kg, route oral", "conditions": "in vivo", "procedure,_shortened": "as §1"}, "[7]": {"assay": "tmax determined rat at 11 mg/kg, po", "type": "ADME, organism-based", "set-up": "dose 11 mg/kg, route oral", "conditions": "in vivo"}, "[8]": {"assay": "Concentration determined in rat brain after 6 hr", "type": "ADME, organism-based", "procedure,_shortened": "(§4)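 Sprague–Dawley rats (n = 3) dosed po at 20 mg/kg as a solution in 100% PEG-400; brain and plasma sampled at 6 h.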"}, "[9]": {"assay": "Concentration determined in rat plasma after 6 hr", "type": "ADME, organism-based", "procedure,_shortened": "as §4"}, "[10]": {"molecular_target": "Voltage-gated potassium channel, KQT; KCNQ2(Kv7.2)/KCNQ3(Kv7.3) (Homo sapiens, UniProt O43525+O43526)", "sequence (O43526 whole entry)": "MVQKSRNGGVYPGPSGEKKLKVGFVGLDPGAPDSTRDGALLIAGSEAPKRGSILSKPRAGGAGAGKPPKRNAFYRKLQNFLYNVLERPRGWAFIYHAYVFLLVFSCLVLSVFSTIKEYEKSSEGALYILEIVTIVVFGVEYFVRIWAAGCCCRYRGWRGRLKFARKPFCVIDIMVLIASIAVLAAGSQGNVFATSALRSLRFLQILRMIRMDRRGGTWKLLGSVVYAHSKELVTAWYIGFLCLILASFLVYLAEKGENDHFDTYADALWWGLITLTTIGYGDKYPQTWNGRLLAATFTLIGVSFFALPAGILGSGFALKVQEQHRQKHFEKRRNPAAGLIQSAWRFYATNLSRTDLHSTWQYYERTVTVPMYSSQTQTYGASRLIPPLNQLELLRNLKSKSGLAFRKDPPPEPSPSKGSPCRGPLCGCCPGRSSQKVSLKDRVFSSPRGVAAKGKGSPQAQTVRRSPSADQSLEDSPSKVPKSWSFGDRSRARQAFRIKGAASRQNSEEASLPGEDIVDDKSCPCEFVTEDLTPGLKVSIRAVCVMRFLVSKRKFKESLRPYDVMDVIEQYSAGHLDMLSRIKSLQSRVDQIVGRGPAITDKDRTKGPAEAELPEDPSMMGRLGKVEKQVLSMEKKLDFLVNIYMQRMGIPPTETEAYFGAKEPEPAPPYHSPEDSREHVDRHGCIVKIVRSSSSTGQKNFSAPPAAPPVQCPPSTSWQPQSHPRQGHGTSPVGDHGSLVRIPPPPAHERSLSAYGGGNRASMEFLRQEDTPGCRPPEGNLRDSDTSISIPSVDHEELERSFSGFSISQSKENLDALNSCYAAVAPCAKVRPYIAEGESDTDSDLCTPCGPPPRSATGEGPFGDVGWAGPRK", "sequence (O43525 whole entry)": "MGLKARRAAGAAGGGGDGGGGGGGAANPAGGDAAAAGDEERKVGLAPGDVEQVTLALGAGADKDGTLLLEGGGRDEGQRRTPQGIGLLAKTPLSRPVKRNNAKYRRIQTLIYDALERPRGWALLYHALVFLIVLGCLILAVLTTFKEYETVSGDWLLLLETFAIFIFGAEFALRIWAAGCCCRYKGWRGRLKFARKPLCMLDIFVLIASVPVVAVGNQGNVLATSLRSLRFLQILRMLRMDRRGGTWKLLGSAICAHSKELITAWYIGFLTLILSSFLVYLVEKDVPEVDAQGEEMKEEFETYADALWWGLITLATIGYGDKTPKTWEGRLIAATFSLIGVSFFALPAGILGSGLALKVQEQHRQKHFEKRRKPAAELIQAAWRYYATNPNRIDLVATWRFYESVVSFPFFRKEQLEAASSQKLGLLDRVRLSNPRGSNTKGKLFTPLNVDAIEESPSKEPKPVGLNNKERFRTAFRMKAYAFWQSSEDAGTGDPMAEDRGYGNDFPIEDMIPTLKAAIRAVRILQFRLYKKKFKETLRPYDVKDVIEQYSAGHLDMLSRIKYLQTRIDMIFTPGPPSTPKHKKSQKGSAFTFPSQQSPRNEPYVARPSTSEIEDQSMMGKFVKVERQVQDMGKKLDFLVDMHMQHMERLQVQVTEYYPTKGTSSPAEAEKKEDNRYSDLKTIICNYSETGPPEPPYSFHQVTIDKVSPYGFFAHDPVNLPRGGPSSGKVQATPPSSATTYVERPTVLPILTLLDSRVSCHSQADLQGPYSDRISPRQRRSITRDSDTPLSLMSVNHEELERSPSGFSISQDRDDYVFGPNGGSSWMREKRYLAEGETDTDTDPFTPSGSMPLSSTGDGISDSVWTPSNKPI", "assay": "Effect on resting membrane potential in SH-SY5Y human neuroblastoma cells expressing native KCNQ channels"}, "[11]": {"tested_on": "Rattus norvegicus", "assay": "Ability to reduce the total number of proximal depolarizations was tested in rat parietal cortex at 10 mg/kg, ig", "type": "functional", "conditions": "route intragastric", "procedure,_shortened": "(§5)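 Rats; cortical spreading depression evoked by 10 min application of crystalline KCl to a small parietal cortex region. Compound given intragastrically in PEG 400 vehicle. Depolarizations counted in proximal and distal leads per animal; proximal/distal ratio calculated per group. Group mean ± SEM; Kruskal–Wallis with Dunn's posttest.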"}, "[12]": {"tested_on": "Rattus norvegicus", "assay": "Ability to reduce the total number of proximal depolarizations was tested in rat parietal cortex at 3 mg/kg, ig", "type": "functional", "conditions": "route intragastric", "procedure,_shortened": "as §5"}, "[13]": {"tested_on": "Rattus norvegicus", "assay": "Ability to reduce the total number of proximal depolarizations was tested in rat parietal cortex at 30 mg/kg, ig", "type": "functional", "conditions": "route intragastric", "procedure,_shortened": "as §5"}, "[14]": {"molecular_target": "Potassium voltage-gated channel subfamily KQT member 2 (Mus musculus, UniProt Q9Z351)", "sequence (Q9Z351 whole entry)": "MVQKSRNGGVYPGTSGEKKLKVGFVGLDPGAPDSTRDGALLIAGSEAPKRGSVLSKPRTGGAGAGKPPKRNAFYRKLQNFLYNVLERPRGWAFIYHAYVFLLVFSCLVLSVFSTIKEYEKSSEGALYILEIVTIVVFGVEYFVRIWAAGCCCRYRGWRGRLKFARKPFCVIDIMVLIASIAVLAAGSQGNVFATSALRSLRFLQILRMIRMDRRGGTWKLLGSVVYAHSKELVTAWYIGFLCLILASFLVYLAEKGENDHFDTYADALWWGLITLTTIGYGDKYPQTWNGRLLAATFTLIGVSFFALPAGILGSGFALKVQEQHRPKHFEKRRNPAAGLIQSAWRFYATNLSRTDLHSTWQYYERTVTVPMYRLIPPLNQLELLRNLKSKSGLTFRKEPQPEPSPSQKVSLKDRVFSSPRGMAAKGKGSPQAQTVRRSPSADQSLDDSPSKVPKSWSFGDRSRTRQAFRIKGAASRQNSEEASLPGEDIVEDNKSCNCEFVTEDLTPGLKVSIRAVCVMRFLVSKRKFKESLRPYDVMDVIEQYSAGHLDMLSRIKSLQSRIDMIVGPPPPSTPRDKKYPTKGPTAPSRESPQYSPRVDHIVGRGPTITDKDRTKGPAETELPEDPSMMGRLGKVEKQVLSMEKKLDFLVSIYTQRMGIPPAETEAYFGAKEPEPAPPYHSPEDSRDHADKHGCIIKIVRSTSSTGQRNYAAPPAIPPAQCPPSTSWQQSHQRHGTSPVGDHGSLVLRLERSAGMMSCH", "assay": "Induced current in Xenopus laevis oocytes expressing cloned mKCNQ2 channels", "type": "functional, cell-based, Oocyte", "procedure,_shortened": "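Two-electrode voltage clamp of Xenopus laevis oocytes expressing cloned mKCNQ2; outward current at -40 mV expressed as percent of compound-free control; concentration–response fit for EC50, n = 4–7 oocytes.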"}, "[15]": {"molecular_target": "Potassium voltage-gated channel subfamily KQT member 2 (Mus musculus) (UniProt Q9Z351)", "sequence (Q9Z351 whole entry, the tested form may be a part)": "as the sequence (Q9Z351 whole entry) above", "assay": "Threshold for augmenting KCNQ2 current in HEK 293 stable cell line expressing mKCNQ2 channel", "type": "functional, cell-based", "conditions": "HEK293", "procedure,_shortened": "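HEK 293 cells stably expressing mKCNQ2, voltage-clamped at -40 mV; compound applied by local superfusion at increasing concentrations, then washed with compound-free saline; concentration–response from three cells with logistic fit.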"}, "[16]": {"assay": "Ratio of proximal to distal depolarizations determined in rat at 3 mg/kg", "type": "functional", "procedure,_shortened": "as §5"}, "[17]": {"assay": "Ratio of proximal to distal depolarizations determined in rat at 30 mg/kg", "type": "functional", "procedure,_shortened": "as §5"}, "[18]": {"assay": "Ratio of concentration of compound in brain to the concentration in plasma", "conditions": "brain and plasma, B/P ratio"}, "[19]": {"assay": "Half-life determined at 1 mg/kg, iv, in dog", "type": "ADME, organism-based, Canis lupus familiaris", "set-up": "dose 1 mg/kg", "conditions": "in vivo", "procedure,_shortened": "as §2"}, "[20]": {"assay": "Ratio of proximal to distal depolarizations determined in rat at 10 mg/kg", "type": "functional", "procedure,_shortened": "as §5"}, "[21]": {"assay": "Volume of distribution was determined in rat at 5 mg/kg, iv", "type": "ADME, organism-based", "set-up": "dose 5 mg/kg, route intravenous", "conditions": "in vivo, read-out: Vdss", "procedure,_shortened": "as §3"}, "[22]": {"assay": "Half-life determined at 5 mg/kg, iv, in rat", "type": "ADME, organism-based", "set-up": "dose 5 mg/kg", "conditions": "in vivo", "procedure,_shortened": "as §3"}},
  "data": [
    {"smiles": "C[C@H](NC(=O)/C=C/c1ccccc1)c1cccc(N2CCOCC2)c1", "values": [
      {"measurement": "bioavailability", "setting": "[1]", "result": 100, "unit": "%"},
      {"measurement": "bioavailability", "setting": "[2]", "result": 93, "unit": "%"},
      {"measurement": "Vd", "setting": "[3]", "result": 3, "unit": "L/kg"},
      {"measurement": "clearance", "setting": "[4]", "result": 12.7, "unit": "mL/min/kg"},
      {"measurement": "clearance", "setting": "[5]", "result": 41, "unit": "mL/min/kg"},
      {"measurement": "Tmax", "setting": "[6]", "result": 30, "unit": "min"},
      {"measurement": "Tmax", "setting": "[7]", "result": 5, "unit": "h"},
      {"measurement": "concentration at 6 h", "setting": "[8]", "result": 631, "unit": "ng/g"},
      {"measurement": "concentration at 6 h", "setting": "[9]", "result": 804, "unit": "ng/mL"},
      {"measurement": "EC50", "setting": "[10]", "result": 690, "unit": "nM"},
      {"measurement": "No. of depolarizations", "setting": "[11]", "result": 25},
      {"measurement": "No. of depolarizations", "setting": "[12]", "result": 36},
      {"measurement": "No. of depolarizations", "setting": "[13]", "result": 23},
      {"measurement": "EC50", "setting": "[14]", "result": 6, "unit": "µM"},
      {"measurement": "Concentration", "setting": "[15]", "result": 300, "unit": "nM"},
      {"measurement": "P/D", "setting": "[16]", "result": 1.1},
      {"measurement": "P/D", "setting": "[17]", "result": 1.22},
      {"measurement": "Kp", "setting": "[18]", "result": 0.78},
      {"measurement": "half-life", "setting": "[19]", "result": 180, "unit": "min"},
      {"measurement": "P/D", "setting": "[20]", "result": 1.15},
      {"measurement": "Vd", "setting": "[21]", "result": 2.5, "unit": "L/kg"},
      {"measurement": "half-life", "setting": "[22]", "result": 126, "unit": "min"}
    ]}
  ]
}
